Measured values reported in paper PMC8607274 (Translational Oncology, 2021).
One block for each compound: values may come before it.

Legend:
[1] = tested on: various cancer cell lines; settings: cited from earlier work
PA1 cells [2] = experiment: Cell viability assay with ST03 and NAC; format: cell-based; settings: 20 mM NAC, 20 nM ST03, 24 h
A2780 cells [3] = experiment: Spectrometric ROS measurement; format: cell-based
Outline: (§1)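 Plate-reader ROS: 20,000 cells/well plated; after 24 h washed in PBS. Incubated 1 h in PBS with 10 µM H2DCFDA plus various test-compound concentrations, with or without 20 mM NAC. Fluorescence read at ex 485/em 535. 200 µM H2O2 as positive control.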

PA1 cells [4] = experiment: Spectrometric ROS measurement; format: cell-based
Outline: as §1

A2780 cells [5] = experiment: Cell viability assay with ST03 and NAC; format: cell-based; settings: 20 mM NAC, 20 nM ST03, 24 h
[6] = tested on: human breast cancer cell lines (MDA-MB-231, MDA-MB-468, MCF7); experiment: MTT assay of human breast cancer cell lines; format: cell-based; settings: 48 h, read-out: IC50 (cytotoxicity)
PA1 cells [7] = experiment: Transwell migration assay; format: cell-based; settings: 40 nM, 48 h treatment, 5 h migration
Outline: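 PA1 cells pretreated with various test-compound concentrations for 48 h, then 1 × 10^5 seeded into 8 µm-pore inserts in serum-free medium, complete medium below, 5 h. Inserts washed in PBS and fixed in 70% ethanol; non-migrated inner cells removed with cotton. Cells stained with 0.2% crystal violet, imaged and quantified by image analysis.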

A2780 = experiment: Cytotoxicity on ovarian cancer cells compared to curcumin; format: cell-based
[8] = Toxicity in experimental animals; format: in vivo, Swiss albino mice
PA1 cells [9] = experiment: Cell cycle analysis; format: cell-based; settings: 48 h
Outline: (§2)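 Cells seeded at 1 × 10^5/well, then treated next day with 10, 50 or 75 nM for 48 h. PI (4 µg/ml) added for 5 min at RT. 10,000 events acquired by flow cytometry.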

PA1 cells [10] = experiment: JC-1 mitochondrial membrane potential assay; format: cell-based; settings: 10, 50, 75 nM; 48 h
Outline: (§3)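 After 48 h test-compound treatment, cells were harvested and resuspended in staining buffer containing JC-1, 20 min in the dark at 37 °C, 5% CO2. Then resuspended in fresh buffer; 10,000 events acquired by flow cytometry. Valinomycin as positive control.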

PA1 cells [11] = experiment: Real time PCR of mitochondrial OXPHOS genes; format: cell-based; settings: 48 h
Outline: (§4)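 Total RNA extracted from cells treated with various test-compound concentrations. 2 µg RNA reverse-transcribed to cDNA. qPCR run in triplicate with primers for ND2, CYTB and ATPase 6.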

EAC tumor tissue = experiment: Histology; format: in vivo, Swiss albino mice; settings: ST03 post-treatment
Outline: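 Tumour and organs (kidney, liver, spleen) collected at study end and fixed; paraffin sections (10 µm) H&E-stained. PCNA IHC on 5 µm tumour sections: 3% H2O2 in PBS, antigen retrieval by boiling in 10 mM sodium citrate pH 6. Blocked with 5% goat serum/1% BSA for 30 min. Mouse anti-PCNA 1:100 (1 h RT or overnight 4 °C), biotinylated anti-mouse IgG 1:200, streptavidin-HRP 1:1000, DAB-H2O2.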

PA1 cells [12] = experiment: Immunoblotting of apoptosis-related proteins and MMP1; format: cell-based
Outline: (§5)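 Treated and control cells lysed in RIPA buffer with protease inhibitors; protein measured by Bradford. 40 µg resolved by SDS-PAGE and transferred to PVDF. Bands probed with antibodies, detected by enhanced chemiluminescence and quantified by densitometry.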

PA-1 cells = experiment: Cytotoxicity on ovarian cancer cells compared to curcumin; format: cell-based
[13] = Bioavailability study, plasma concentration by HPLC-UV; format: in vivo, Swiss albino mice
Outline: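 Swiss albino mice, n = 2/group, single oral or i.p. dose: test compound 10 mg/kg b.wt, curcumin 20 mg/kg b.wt. Blood sampled at 5, 10, 15 min and 1, 3, 6, 12, 24 h. Plasma protein-precipitated with an equal volume of acetonitrile. HPLC-UV at 1 mL/min, room temperature, detection 312 nm (test compound) or 369 nm (curcumin). Calibration curve in mouse plasma, 1–100 µM. Mean per time point.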

A2780 cells [14] = experiment: JC-1 mitochondrial membrane potential assay; format: cell-based; settings: 10, 50, 75 nM; 48 h
Outline: as §3

MCF7 = experiment: MTT assay of human breast cancer cell lines; format: cell-based; settings: 48 hours
A2780 cells [15] = experiment: Real time PCR of mitochondrial OXPHOS genes; format: cell-based; settings: 48 h
Outline: as §4

[16] = tested on: Ehrlich ascites carcinoma (EAC) solid tumor; experiment: Chemopreventive effect in EAC solid tumor mice; format: in vivo, Swiss albino mice
Outline: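 Subcutaneous EAC thigh tumour model (1 × 10^6 cells). The treated group got 15 alternate-day doses of test compound (10 mg/kg b.wt) before tumour injection, none at inoculation, then 15 further doses after tumour injection. Compared with untreated controls, n = 5/group. Tumour volume was measured from day 7 after tumour injection, with body weight and physiological parameters. Two independent experiments.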

A2780 cells [17] = experiment: Immunoblotting of apoptosis-related proteins; format: cell-based
Outline: as §5

A2780 cells [18] = experiment: Intracellular ROS, H2DCFDA flow cytometry; format: cell-based; settings: 75 nM
Outline: (§6)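 Intracellular ROS: 1 × 10^5 cells per 35 mm dish exposed to test compound for 10, 20 and 30 min. Harvested, washed in PBS, stained with H2DCFDA for 30 min and analysed by flow cytometry. H2O2-treated cells as positive control. ROS taken as the histogram shift in median fluorescence intensity versus vehicle control.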

PA1 cells [19] = experiment: Intracellular ROS, H2DCFDA flow cytometry; format: cell-based
Outline: as §6

Solubility in 0.6 N HCl = format: physicochemical
A2780 cells [20] = experiment: Cell cycle analysis; format: cell-based; settings: 48 h
Outline: as §2

[21] = tested on: Ehrlich ascites carcinoma (EAC) solid tumor; experiment: Antitumor activity in EAC solid tumor mice; format: in vivo, Swiss albino mice
Outline: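 EAC cells maintained by intraperitoneal passage in mice every 7 days. Day-7 ascites cells were diluted in PBS, and 1 × 10^6 cells were injected subcutaneously into the thigh. On day 7, caliper-measured tumours were allocated to groups of equal mean size, 5 animals/group, repeated three times (n = 15). Groups: untreated control or test compound 10 mg/kg b.wt i.p. every alternate day. Tumour size and body weight were recorded every alternate day; V = (ab2)/2.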

xenograft models = settings: twice-daily, nude mice; cited from earlier work
tumor = settings: cited from earlier work
[22] = Swiss albino, mouse, plasma, ip, 10 mg/kg
[23] = Swiss albino, mouse, plasma, po, 10 mg/kg
[24] = Swiss albino, mouse, plasma, ip, 20 mg/kg
[25] = Swiss albino, mouse, plasma, po, 20 mg/kg

SMILES: O=C1/C(=C/c2ccccc2)CN(C(=O)C(=O)N2C/C(=C\c3ccccc3)C(=O)/C(=C/c3ccccc3)C2)C/C1=C\c1ccccc1 [1,2-bis[(3E,5E)−3,5-dibenzylidene-4-oxo-1-piperidyl]ethane-1,2-dione, reference compound]
cytotoxic potency compared with curcumin ([1]; multiple cancer cell lines in vitro): greater potency than the parent compound curcumin

SMILES: CC(=O)N[C@@H](CS)C(=O)O [NAC, N-acetylcysteine, reference compound]
cell death with ST03 in presence of NAC (PA1 cells [2]): decrease in cell death
effect of NAC on ST03 induced ROS (A2780 cells [3]; 20 mM NAC with ST03): blocked ST03 induced increase in ROS
effect of NAC on ST03 induced ROS (PA1 cells [4]; 20 mM NAC with ST03): blocked ST03 induced increase in ROS
cell death with ST03 in presence of NAC (A2780 cells [5]): decrease in cell death

SMILES: O=C1/C(=C/c2ccccc2Cl)CN(C(=O)C(=O)N2C/C(=C\c3ccccc3Cl)C(=O)/C(=C/c3ccccc3Cl)C2)C/C1=C\c1ccccc1Cl [ST03, 1,2-bis[(3E,5E)-3,5-bis[(2-chlorophenyl)methylene]-4-oxo-1-piperidyl]ethane-1,2-dione]
IC50 [6]: 166 to 301 nM
time to peak ROS levels (A2780 cells [3]; 20 mM ST03 as printed, 20 nM): 1 h
potency relative to curcumin [1]: ~100 fold
selectivity of toxicity, cancer cells vs normal cells [1]: selectively induces toxicity in cancer cells compared to normal cells
time to peak ROS levels (PA1 cells [4]; 20 mM ST03 as printed, 20 nM): 1 h
reduction in migration (PA1 cells [7]): 60%
cytotoxicity relative to curcumin (A2780): 100 fold
histopathology of kidney, liver and spleen (H&E) ([8]; ST03 post-treatment): no pathological changes
RBC count ([8]; end of study): No significant change
WBC count vs control group ([8]; end of study): increase in the number of WBCs
body weight ([8]; pre- and post-treatment animals, 10 mg/kg b.wt): no notable weight reduction
ALT level ([8]; serum, end of study): No significant change
AST level ([8]; serum, end of study): No significant change
urea level ([8]; serum, end of study): No significant change
cells accumulated at the sub G0/G1 stage (PA1 cells [9]; 50 nM): ~70%
cell cycle arrest (PA1 cells [9]; 10, 50, 75 nM): no notable cell cycle arrest
JC1 green population (mitochondrial damage) (PA1 cells [10]): increase in the green population
transcription of mitochondrially encoded OXPHOS genes (ND2, CYB, Atpase6) (PA1 cells [11]): decrease in the transcription
proliferating cells (PCNA staining) in tumor (EAC tumor tissue): reduction in proliferating cells
tumor cells in H&E stained tumor vs control tissue (EAC tumor tissue): significant reduction of tumor cells
Bcl2 in tumor extract (EAC tumor tissue; western blot): up-regulation
p53 expression (PA1 cells [12]): upregulation
Bax expression (PA1 cells [12]; 40 nM): increase
Bcl2 expression (PA1 cells [12]; 40 nM): significant decrease
MMP1 expression (PA1 cells [12]; 40 nM): significant decrease
Cytochrome C (PA1 cells [12]; increasing concentrations): increase
cytotoxicity on PA-1 compared with A2780 (PA-1 cells): better cytotoxicity on PA-1 cells
cytotoxicity relative to curcumin (PA-1 cells): 100 fold
Cmax [13, 22]: 98.4 µM
Tmax [13, 22]: 8 h
Cmax [13, 23]: 55.2 µM
Tmax [13, 23]: 2 h
half-life [13, 23]: 3 h
presence in plasma until ([13]; intraperitoneal): > 12 h
presence in plasma until ([13]; oral): > 12 h
bioavailability compared to curcumin ([13]; oral, ST03 10 mg/kg, curcumin 20 mg/kg): ~14 fold
detectable in plasma ([13]; route not given): up to 12 h
JC1 green population (mitochondrial damage) (A2780 cells [14]): increase in the green population
IC50 rank among breast cancer cell lines (MCF7): least IC50
transcription of mitochondrially encoded OXPHOS genes (ND2, CYB, Atpase6) (A2780 cells [15]): decrease in the transcription
pre and post-treatment compared with post-treatment alone ([16]; 10 mg/kg b.wt): better results than post-treatment alone
tumor growth vs controls ([16]; pre-treatment with 15 alternate doses of 10 mg/kg b.wt, then post-treatment): significant reduction in tumor growth
p53 expression (A2780 cells [17]): upregulation
Bax expression (A2780 cells [17]; 40 nM): increase
Bcl2 expression (A2780 cells [17]; 40 nM): significant decrease
Cytochrome C (A2780 cells [17]; increasing concentrations): increase
time at which the histogram shifted (ROS production) (A2780 cells [18]): 30 min
time at which ROS production was induced (PA1 cells [19]; 40 nM): 10 min
time at which ROS production was induced (PA1 cells [19]; 50 nM): ≤ 10 min
solubility (Solubility in 0.6 N HCl): completely soluble
cells accumulated at the sub G0/G1 stage (A2780 cells [20]; 50 nM): ~60%
cell cycle arrest (A2780 cells [20]; 10, 50, 75 nM): no notable cell cycle arrest
spleen size vs untreated animals ([21]; 10 mg/kg b.wt i.p.): reduction in spleen size
tumor growth vs untreated control ([21]; 10 mg/kg b.wt i.p. every alternate day from day 7, 25 days): significant reduction in tumor growth
dosage sufficient to inhibit tumor growth without adverse systemic toxicity ([21]; 15 doses, tumor allograft): 10 mg/kg

Cmax [13, 24]: 2.7 µM
Tmax [13, 24]: 3 h
Cmax [13, 25]: 13.7 µM
Tmax [13, 25]: 0.25 h
SMILES: COc1cc(/C=C/C(=O)CC(=O)/C=C/c2ccc(O)c(OC)c2)ccc1O [curcumin, reference compound]
effective dosage in xenograft models (xenograft models): 50 mg/kg b.wt
potency range [1]: ~10000 nM
dosage with antitumor activity in vivo (tumor): 800 mg/kg of body weight
